In article PMC2924166 (Proteins, 2009):
pKd: −log10 of the molar value. Values belong to the compound of their own block, whether it stands above or below them.

How the values were obtained:
Assay type in all cases: binding
WT CaM1–148 = WT CaM1–148 (Rattus norvegicus, UniProt P0DP29); test: Fluorescence anisotropy titration of Fl-CaMKIIp with WT CaM1–148
[1] = Calcium affinity of fluorescent indicator dyes; details: higher affinity for calcium
[2] = Equilibrium calcium titration of CaM, sites III and IV; details: pH 7.4, 22°C
[3] = Equilibrium calcium titration of CaM, sites I and II; details: pH 7.4, 22°C
Summary of the method: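 Recombinant CaM constructs (1–148, 1–80) at 2 μM were used alone or with 10 μM CaMKII CaM-binding-domain peptide (residues 290–309, 1:5). CaCl2 was titrated to 1 nM–0.01 M. Phe fluorescence was read at ex 250/em 280 nm. Free Ca2+ came from 0.1 μM Oregon Green, or XRhod5F with peptide. Runs were done ≥3 times, normalized, and fit by nonlinear least squares to ΔG1, ΔG2.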

[4] = peptide equivalent 0, 2 μM CaM, 50 mM HEPES, 100 mM KCl, 1 mM MgCl2, 0.05 mM EGTA, 5 mM NTA, Oregon Green, repeated at least three times

level of saturation of CaMKIIp by CaM1–148 (WT CaM1–148; 10 μM CaM1–148, 23 nM calcium): less than 10%
level of saturation of CaMKIIp by CaM1–148 (WT CaM1–148; 10 μM CaM1–148, 311 nM calcium): more than 95%
pKd (WT CaM1–148; Kd of (Ca^2+)4-CaM1–148 for Fl-CaMKIIp, 10 mM CaCl2, stoichiometric range, upper limit): ≥ 8.00
concentration of apo CaM-CaMKIIp in presence of 5 eq. CaMKIIp (WT CaM1–148; apo, 2 μM CaM, 10 μM CaMKIIp): ≤ 10%
Compound: CC[C@H](C)[C@H](NC(=O)[C@H](C)NC(=O)CNC(=O)[C@H](CCCCN)NC(=O)[C@H](CC(C)C)NC(=O)[C@H](CCCCN)NC(=O)[C@H](CCCNC(=N)N)NC(=O)[C@H](CCCNC(=N)N)NC(=O)[C@H](C)NC(=O)[C@H](CC(N)=O)NC(=O)[C@H](Cc1ccccc1)NC(=O)[C@H](CCCCN)NC(=O)[C@H](CCCCN)NC(=O)[C@@H](N)CC(C)C)C(=O)N[C@@H](CC(C)C)C(=O)N[C@H](C(=O)N[C@H](C(=O)N[C@@H](CCSC)C(=O)N[C@@H](CC(C)C)C(=O)N[C@@H](C)C(=O)O)[C@@H](C)O)[C@@H](C)O [CaMKIIp]

lower Kd for calcium versus Oregon Green [1]: ~ 20 fold
Compound: XRhod5F

ΔG1 of calcium binding, sites III and IV [2, 4]: -5.45 ± 0.51 kcal/mol
Compound: CaM76–148: C-domain fragment of calmodulin, residues 76–148
ΔGc, sites III and IV ([2]; peptide equivalent 0): -4.57 ± 1.15 kcal/mol
ΔGc, sites III and IV ([2]; peptide equivalent 5 (CaMKIIp)): -2.81 ± 0.47 kcal/mol

ΔG1 of calcium binding, sites I and II [3, 4]: -5.92 ± 0.38 kcal/mol
Compound: CaM1–80: N-domain fragment of calmodulin, residues 1–80
ΔGc, sites I and II ([3]; peptide equivalent 0): -1.73 ± 0.68 kcal/mol
ΔGc, sites I and II ([3]; peptide equivalent 5 (CaMKIIp)): -3.38 ± 1.18 kcal/mol
